Screens (PubChem)
Hits are enriched below; roughly 3.3% of the tested compounds scored in any of these assays.
FGF22 binding: binders of recombinant human FGF22 by thermal shift; activity (Tm shift, normalised), % at 9.99 µM; hit rate 1.5% among 340,000; Q9HCT0; SYPRO orange fluorescence; percent of sucrose octasulfate shift, DMSO zero; AID 651658;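 active = mean Tm shift, scaled 0 neutral to 100 positive control, at about 1.3% or above, every replicate too, limit read from the data; inconclusive = no clear call, values can overlap the other calls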
PglD DTNB: PglD (C. jejuni) enzyme inhibition; purified PglD enzyme, DTNB colorimetric CoA detection; inhibition, % at 12.5 µM; hit rate 0.098% among 360,000; in the data active = inhibition above about 16%, passing the limit was not always enough; inconclusive = no clear call, values can overlap the other calls
C2C12 statin: protects C2C12 myotubes from simvastatin toxicity | ATP luminescence, 48 h; scaled: DMSO 0, geranylgeraniol control 100 | rescue of ATP level, % at 7.49 µM | hit rate 0.78% among 330,000 | AID 602340;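 active = mean ATP rescue above about 67%, or every replicate alone reaching that limit, limit read from the data, passing the limit was not always enough; inconclusive = no clear call, values can overlap the other calls; inactive = mean under the limit and some replicate under it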;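 also: myotubes were challenged with 10 µM simvastatin during compound exposure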
E-sel inducer: E-selectin induction on HUVECs. P16581. HUVEC E-selectin immunofluorescence imaging; normalized: neutral wells 0, TNF-alpha wells 100. activation, % at 7.58 µM. hit rate 0.37% among 260,000;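 active = mean E-selectin-positive cell signal at least 10% of the positive control, reached in at least 60% of replicates, without over 20% cell loss; inconclusive = no rule given, readout overlaps actives, possibly toxicity-flagged; inactive = the rest, including those meeting only one limit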
Target sequence (P16581 whole entry, looked up): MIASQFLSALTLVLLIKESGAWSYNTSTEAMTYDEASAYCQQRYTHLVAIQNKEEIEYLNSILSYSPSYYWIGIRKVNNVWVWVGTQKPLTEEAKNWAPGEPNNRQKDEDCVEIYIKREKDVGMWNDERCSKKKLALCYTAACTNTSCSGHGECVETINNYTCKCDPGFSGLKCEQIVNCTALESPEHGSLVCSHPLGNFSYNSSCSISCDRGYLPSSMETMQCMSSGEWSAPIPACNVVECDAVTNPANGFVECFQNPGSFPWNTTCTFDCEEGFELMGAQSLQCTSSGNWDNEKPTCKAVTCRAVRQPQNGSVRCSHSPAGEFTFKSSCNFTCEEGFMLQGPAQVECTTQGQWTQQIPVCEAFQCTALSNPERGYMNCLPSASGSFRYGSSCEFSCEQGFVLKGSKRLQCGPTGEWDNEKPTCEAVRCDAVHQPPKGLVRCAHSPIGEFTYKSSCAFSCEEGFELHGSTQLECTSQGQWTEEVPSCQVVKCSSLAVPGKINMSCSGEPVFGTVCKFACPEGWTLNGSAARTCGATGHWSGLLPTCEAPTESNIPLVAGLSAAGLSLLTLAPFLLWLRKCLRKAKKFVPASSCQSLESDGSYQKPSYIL
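Test system: HUVEC; input: 3,000 HUVEC/well; measured by: immunofluorescence imaging; read-out: % PE-positive cells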
XiGFP reactiv: reactivates the inactive X chromosome in mouse fibroblasts; XiGFP mouse fibroblasts, % GFP-positive cells imaging, 3 d; cells co-treated with 5-aza-dC sensitizer; scaled so ellipticine positive control = 100%; activation, % at 7.58 µM; hit rate 0.055% among 360,000;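 active = mean normalized replicate activation at least 10% and every replicate at or above 10%; inconclusive = only one of the two criteria met; inactive = mean below 10% and not all replicates reach 10%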;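 also: 0% = median of on-plate neutral control wells and 100% = ellipticine 6 µM median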
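Material: XiGFP fibroblasts, SV40-immortalized. Buffer or medium: DMEM plus 5-aza-dC sensitizer. Compound: single concentration per compound, delivered by pin transfer. Times: 3 days compound exposure. Controls: ellipticine 6 µM.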
DENV2 CPE: DENV2-induced cell death inhibition; DENV2-infected cells, cytopathic effect rescue, plate reader; CPE inhibition, % at 9.99 µM; hit rate 1.7% among 350,000; AID 651640; in the data active = CPE inhibition above about 20%, passing the limit was not always enough; inconclusive = no clear call, values can overlap the other calls; tested in BHK-21 cells;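 also: 0% = median of neutral control wells and 100% = median of positive control wells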
Numbers without * were called inactive; u = inconclusive; x = not tested or not shown.

SMILES	FGF22 binding	PglD DTNB	C2C12 statin	E-sel inducer	XiGFP reactiv	DENV2 CPE
CCCC(=O)Nc1ccc2c(c1)OC[C@H](C)N(C(=O)c1ccccn1)C[C@H](C)[C@H](OC)CN(C)C2=O	0	3	6	0	0	-13
Cc1nc(SCc2ccccc2C#N)n[nH]1	0	0	1	0	0	7
Cc1cccc(N(CC(=O)NC2CC2)S(=O)(=O)c2ccc(Cl)cc2)c1	0	-6	1	0	0	50*
CCC(C)[C@H]1COCCS(=O)(=O)N1Cc1ccc(Br)cc1 (some centres not stated)	0	-9	117*	0	0	100*
CCN1CCN(Cc2ccc(NC(=O)c3ccc(C)c(NC(=O)c4c[nH]c5cc(C(F)(F)F)ccc5c4=O)c3)cc2C(F)(F)F)CC1	0	0	-65	-7	0	2
COc1ccc(S(=O)(=O)N(C)C[C@@H]2OCCCC[C@H](C)Oc3ccc(NC(=O)c4ccccc4)cc3C(=O)N([C@H](C)CO)C[C@H]2C)cc1	1	-5	x	0	0	0
CC(=O)c1ccc(NC(=S)Nc2ccc(Br)c(Cl)c2)cc1	1.4*	x	x	x	0	u
CCOC(=O)C1=C(C)NC(=S)NC1C (configuration not stated)	44*	2	0	x	0	-3
CCOc1ccc(C2SCC(=O)N2c2c(C)n(C)n(-c3ccccc3)c2=O)cc1 (configuration not stated)	x	-4	117*	x	x	x
CN1C(=O)c2ccccc2CC12c1ccccc1C(=O)N2C (configuration not stated)	43*	-1	-9	0	0	8
O=C(C[C@H]1CC[C@H](NC(=O)c2ccncc2)[C@@H](CO)O1)NCC1CCCCC1	x	3	7	0	0	11
CCC(C)c1nc2ccsc2c(N2CCOC2=O)c1-c1ccccc1 (configuration not stated)	0	-1	-25	0	19*	-10
N#CCCc1cccc(CCC#N)c1	0	-1	14	0	0	120*
CNC(=O)C[C@H]1CC[C@@H]2[C@@H](COc3ccc(NC(=O)c4ccccc4Cl)cc3C(=O)N2C)O1	0	4	24	0	0	31*
Cc1ccc(S(=O)(=O)N(C)C[C@H]2OCCCC[C@@H](C)Oc3ccc(N(C)C)cc3C(=O)N([C@@H](C)CO)C[C@H]2C)cc1	-2	0	-37	0	0	-1
O=C(NCC1CCCCC1)[C@H]1[C@H](CO)[C@H]2Cn3c(ccc(-c4ccccc4)c3=O)[C@@H]1N2	0	0	-4	0	0	-5
O=C1CNC[C@H]2[C@H](c3ccc(-c4ccccc4F)cc3)[C@@H](CO)N12	x	x	x	0	0	37*
Cc1noc(C)c1S(=O)(=O)Nc1ccc2c(c1)C(=O)N([C@@H](C)CO)C[C@@H](C)[C@H](CN(C)Cc1ccc(Oc3ccccc3)cc1)O2	0	0	-3	-2	0	-2
CCN(C[C@@H]1[C@@H](c2ccc(-c3ccccc3)cc2)[C@H](CO)N1C(C)=O)C(C)=O	0	0	16	-1	0	22*
O=C(NCC[C@H]1CC[C@H](NS(=O)(=O)Cc2ccccc2)[C@@H](CO)O1)C1CC1	0	8	1	1	0	0
COc1ccc2c3c([nH]c2c1)[C@H](CO)N(C(=O)CN(C)C)CC31CN(Cc2ccccc2Cl)C1	0	x	x	-1	0	33*
O=C(c1ccccn1)N1C[C@H]2[C@@H](c3ccccc31)[C@@H](CO)N2CC1CCCC1	x	x	x	x	0	x
CC(C)NC(=O)Nc1ccc2c(c1)C(=O)N([C@H](C)CO)C[C@@H](C)[C@@H](CN(C)C(=O)Nc1ccc3c(c1)OCO3)O2	1	0	-1	0	0	25*
Cc1ccc2nc3n(c(=O)c2c1)-c1cc(Cl)ccc1C(=O)NC3Cc1ccc(O)cc1 (configuration not stated)	0	x	x	0	0	x
CO[C@@H]1CN(C)C(=O)c2ccc(NS(=O)(=O)c3ccccc3Cl)cc2OC[C@H](C)NC[C@H]1C	0	-2	3	0	0	12
SMILES	FGF22 binding	PglD DTNB	C2C12 statin	E-sel inducer	XiGFP reactiv	DENV2 CPE
O=C(CCC(=O)c1ccc(Br)cc1)Nc1cccnc1	0	x	1	3	0	-3
CCCCOc1ccc(CN=C(N)N)cc1Cl	0	x	x	0	0	-5
Cc1ccc(S(=O)(=O)N2[C@@H](c3ccc(C#N)cc3)C(C(=O)O)=C[C@H]2CC2CCCC2)cc1	1.4*	10	-2	1	0	u
O=C(O)C1Cc2[nH]cnc2C(c2ccc(F)cc2)N1 (configuration not stated)	43*	x	x	x	0	-1
CCCC#Cc1ccc2c(c1)O[C@@H](CN(C)Cc1cccnc1)[C@H](C)CN([C@@H](C)CO)S2(=O)=O	0	5	-73	0	-1	-12
COc1ccc2c3c([nH]c2c1)[C@@H](CO)N(C(=O)Nc1ccc(F)cc1)CC31CN(Cc2ccc(F)cc2)C1	0	x	x	-1	0	32*
C[C@@H]1CN([C@H](C)CO)C(=O)c2cc(NS(=O)(=O)c3cccs3)ccc2O[C@@H](C)CCCCO[C@@H]1CN(C)Cc1ccc2c(c1)OCO2	0	1	x	0	0	-14
O=C(Cc1cccnc1)N[C@H]1CC[C@@H](CCn2cc(Cc3ccccc3)nn2)O[C@H]1CO	0	0	0	0	0	89*
COC(=O)c1cc(C#N)c(Oc2ccc(OC)cc2)nc1C	x	-10	-5	x	x	x
O=C([C@@H]1[C@@H](CO)[C@@H]2Cn3c(ccc(C4=CCCCC4)c3=O)[C@H]1N2)N1CCCCC1	0	-2	-3	0	0	35*
C[C@@H]1CN([C@H](C)CO)C(=O)c2cc(NC(=O)c3ccccc3)ccc2O[C@@H](C)CCCCO[C@H]1CN(C)Cc1ccccc1	0	3	x	x	0	13
COc1ccccc1CNC(=O)C[C@@H]1C=C[C@H](NC(=O)CN(C)C)[C@@H](CO)O1	0	4	-9	0	0	5
COCCNc1nc(NCc2ccc(C(C)C)cc2)c2sccc2n1	23*	-7	-86	0	0	-4
NNC(=O)c1ccc(CN2C(=O)c3cccc4cccc2c34)cc1	44*	x	x	x	0	5
O=C(NC1CCCC1)c1nc(-c2c(F)cccc2F)oc1-c1ccccc1	0	x	x	1	0	22*
O=c1cc(/C=C/c2ccccc2)oc2ccccc12	x	-7	138*	x	x	x
